Test results taken from ChEMBL document CHEMBL4619781 (J Med Chem, 2020).
Activity calls are given as the source filed them. The rule behind the calls is not given here.

Assays:
SK-MEL-5 = experiment: Cytotoxicity against human SK-MEL-5 cells assessed as reduction in cell viability measured after 72 hrs by CellTiter 96 aqueous one solution assay; assay type: functional, cell-based; details: SK-MEL-5, 72 h
Outline: (§1)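 Cells diluted to 5 × 10^4 cells/mL in RPMI 1640 or DMEM with 10% FBS, streptomycin and penicillin; plated and incubated 24 h at 37 °C, 5% CO2. Medium replaced, then serial dilutions added from DMSO at final 0–1000 nM for 72 h. Absorbance at 490 nm read after 30–60 min with reagent. Mean ± SD of three replicates; EC50 by curve fitting.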

SF-295 = experiment: Cytotoxicity against human SF295 cells assessed as reduction in cell viability measured after 72 hrs by CellTiter 96 aqueous one solution assay; assay type: functional, cell-based; details: SF-295, 72 h; outline: as §1
MDA-MB-231 = experiment: Cytotoxicity against human MDA-MB-231 cells assessed as reduction in cell viability measured after 72 hrs by CellTiter 96 aqueous one solution assay; assay type: functional, cell-based; details: MDA-MB-231, 72 h; outline: as §1
NCI-H226 = experiment: Cytotoxicity against human NCI-H226 cells assessed as reduction in cell viability measured after 72 hrs by CellTiter 96 aqueous one solution assay; assay type: functional, cell-based; details: NCI-H226, 72 h; outline: as §1
DNA = experiment: Induction of Escherichia coli plasmid pUC19 DNA cleavage assessed as increase in relaxation of supercoiled plasmid DNA measured after 24 hrs by SYBR green staining based gel electrophoresis; assay type: nucleic-acid assay
Outline: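 Supercoiled pUC19 (25 nM plasmid, […]) in Dulbecco's PBS pH 7.4 with 5% DMSO and varying compound concentrations, with or without 1 mM reduced glutathione, 37 °C for 24 h, in triplicate. Run on 1% agarose gel in TAE at 100 V for 1 h. Supercoiled (form I) band intensity normalized to DMSO controls.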

With `COc1ccc2c(c1O)C(=O)c1c3c(cc(O)c1C2=O)[C@@]12O[C@@]1([C@@H](C)O)[C@H](C#C/C=C\C#C[C@H]2O)N3` the EC50 (SK-MEL-5) was 0.74 nM, the EC50 (SF-295) was 0.45 nM and the EC50 (MDA-MB-231) was 1.1 nM. The EC50 (NCI-H226) was 4.2 nM and the Activity (DNA) was “Active”.

For `COC(=O)[C@H](O)[C@@](C)(O)[C@@]12O[C@]13c1cc(O)c4c(c1N[C@H]2C#C/C=C\C#C[C@H]3O)C(=O)c1c(ccc(OC)c1O)C4=O`, the EC50 (SK-MEL-5) was 2.8 nM, the EC50 (SF-295) was 4 nM and the EC50 (MDA-MB-231) was 5 nM. The EC50 (NCI-H226) was 32 nM and the Activity (DNA) was “Active”.

With `COC(=O)[C@H](O)[C@@](C)(O)[C@@]12O[C@]13c1cc(O)c4c(c1N[C@H]2C#C/C=C\C#C[C@H]3O)C(=O)c1cc(OC)ccc1C4=O` the EC50 (SK-MEL-5) was 19 nM, the EC50 (SF-295) was 21 nM and the EC50 (MDA-MB-231) was 14 nM. The EC50 (NCI-H226) was 68 nM and the Activity (DNA) was “Active”.

Work on `COC(=O)[C@H](O)[C@@](C)(O)[C@@]12O[C@]13c1cc(O)c4c(c1N[C@H]2C#C/C=C\C#C[C@H]3O)C(=O)c1cc(O)ccc1C4=O` yielded an EC50 (SK-MEL-5) of 36 nM, an EC50 (SF-295) of 51 nM and an EC50 (MDA-MB-231) of 37 nM. The EC50 (NCI-H226) was 75 nM and the Activity (DNA) was “Active”.

For `COC(=O)[C@H](O)[C@@](C)(O)[C@@]12O[C@]13c1cc(O)c4c(c1N[C@H]2C#C/C=C\C#C[C@H]3O)C(=O)c1c(ccc(O)c1O)C4=O`, the EC50 (SK-MEL-5) was 32 nM, the EC50 (SF-295) was 45 nM and the EC50 (MDA-MB-231) was 34 nM. The EC50 (NCI-H226) was 66 nM and the Activity (DNA) was “Active”.

For `C#CCOc1ccc2c(c1O)C(=O)c1c3c(cc(O)c1C2=O)[C@@]12O[C@@]1([C@](C)(O)[C@@H](O)C(=O)OC)[C@H](C#C/C=C\C#C[C@H]2O)N3`, the EC50 (SK-MEL-5) was 2.8 nM, the EC50 (SF-295) was 2.8 nM and the EC50 (MDA-MB-231) was 3.7 nM. The EC50 (NCI-H226) was 26 nM and the Activity (DNA) was “Active”.

For `COC(=O)[C@H](O)[C@@](C)(O)[C@@]12O[C@]13c1cc(O)c4c(c1N[C@H]2C#C/C=C\C#C[C@H]3O)C(=O)c1c(ccc(OCC(C)=O)c1O)C4=O`, the EC50 (SK-MEL-5) was 0.8 nM, the EC50 (SF-295) was 1.1 nM and the EC50 (MDA-MB-231) was 0.9 nM. For the same molecule, the EC50 (NCI-H226) was 3.7 nM and the Activity (DNA) was “Active”.
